# Source: PubChem (several laboratories)
# DAGLB inh: DAGLB lipase inhibitors, primary screen, biochemical, fluorescence, HTS | hit rate 0.059% among 340,000 | Diacylglycerol lipase-beta (Homo sapiens), Q8NCG7 | HEK293T DAGLB membrane lysate, EnzChek fluorogenic substrate | inhibition, % at 5.17 µM; in the data active = inhibition above about 34%;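 note: 0% = enzyme with vehicle and 100% = wells lacking enzyme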
# Granule exo inh: LAMP-1 surface exposure blockers, TALL-104 cells – cell-based, flow cytometry, MLPCN library, primary screen; TALL-104 LAMP-1 surface exposure; cells stimulated with thapsigargin and PMA; inhibition, % at 10 µM; hit rate 0.66% among 360,000; AID 651702, 2012;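 active = inhibition above about 55%, limit read from the data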
# ABCB6 inh 2: ABCB6 transporter inhibitors, primary screen, K562-ABCB6 cells, flow cytometry, MLPCN library. ATP-binding cassette sub-family B member 6 (Homo sapiens), Q9NP58. K562-ABCB6 porphyrin accumulation, 1 h; stronger effect = lower value. fluorescence ratio to DMSO, % at 10 µM. hit rate 0.19% among 360,000. AID 602162, 2011;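 active = fluorescence ratio to DMSO below 75%, the collection mean minus 3 SD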;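 note: signal is porphyrin accumulated inside mitochondria; 100% equals median channel fluorescence of DMSO control wells; lower ratio means ABCB6 inhibition with less porphyrin fluorescence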
# Target sequence (Q9NP58 whole entry, looked up): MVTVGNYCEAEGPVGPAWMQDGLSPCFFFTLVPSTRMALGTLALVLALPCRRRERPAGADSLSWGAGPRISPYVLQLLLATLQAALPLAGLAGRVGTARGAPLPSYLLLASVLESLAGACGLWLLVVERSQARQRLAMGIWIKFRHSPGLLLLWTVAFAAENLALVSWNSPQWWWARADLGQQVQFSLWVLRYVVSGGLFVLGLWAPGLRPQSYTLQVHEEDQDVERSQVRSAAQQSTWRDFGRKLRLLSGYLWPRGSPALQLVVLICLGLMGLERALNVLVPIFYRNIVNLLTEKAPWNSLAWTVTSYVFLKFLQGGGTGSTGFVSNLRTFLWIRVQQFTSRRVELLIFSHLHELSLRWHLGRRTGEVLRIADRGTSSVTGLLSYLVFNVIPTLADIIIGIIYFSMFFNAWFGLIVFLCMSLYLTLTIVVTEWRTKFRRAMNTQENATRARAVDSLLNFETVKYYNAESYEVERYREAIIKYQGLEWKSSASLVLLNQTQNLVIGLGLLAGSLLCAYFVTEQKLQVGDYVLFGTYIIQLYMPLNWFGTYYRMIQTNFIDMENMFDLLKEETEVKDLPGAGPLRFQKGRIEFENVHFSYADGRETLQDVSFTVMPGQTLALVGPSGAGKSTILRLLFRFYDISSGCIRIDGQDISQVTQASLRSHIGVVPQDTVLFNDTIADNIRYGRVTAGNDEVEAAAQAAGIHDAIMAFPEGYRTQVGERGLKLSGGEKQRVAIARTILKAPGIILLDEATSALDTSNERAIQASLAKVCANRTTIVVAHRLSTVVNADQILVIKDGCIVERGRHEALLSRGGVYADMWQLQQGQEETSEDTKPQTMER
# MT1-MMP act inh: blockers of MT1-MMP proenzyme processing, primary screen, HT1080 RFP-PRO-GFP cells, GFP/RFP fluorescence | GFP/RFP ratio fluorescence, overnight; percent of plate control window, DMSO zero | GFP/RFP ratio change, % at 20 µM | hit rate 0.061% among 360,000;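 active = GFP/RFP ratio change of at least 30% with cell ATP level not reduced by more than half and red fluorescence within 50% of control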
#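 Assay system: HT1080 RFP-PRO-GFP cells. Benchmarks: DMSO vehicle wells and RFP-L50D-GFP reporter cell wells. Times: overnight cell settling, then overnight compound exposure, 37 °C, 5% CO2. Compound: 20 µM single dose, 1% DMSO. Read-out basis: GFP/RFP fluorescence ratio.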
# FGF22 binding: binders of human FGF22 protein, primary screen, FGF22 synaptogenesis inhibitor project, biophysical, thermal shift, single point; Fibroblast growth factor 22 (Homo sapiens), Q9HCT0; recombinant FGF22 thermal shift, SYPRO orange fluorescence; percent of sucrose octasulfate shift, DMSO zero; activity (Tm shift, normalised), % at 9.99 µM; hit rate 1.5% among 340,000; AID 651658, 2012;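 active = mean Tm shift, scaled 0 neutral to 100 positive control, at about 1.3% or above, every replicate too, limit read from the data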
# VLA-4 inh: inhibition in human VLA-4 binding assay, primary screen, VLA-4 allosteric modulator project, MLPCN library, flow cytometry, VLA-4 expressing cells; ligand binding flow cytometry; inhibition, % (about 7 µM as worked out from the volumes in the protocol); hit rate 0.2% among 330,000; AID 2557, 2010; in the data active = inhibition above about 50%
# Exocytosis CP01: inhibitors of lytic granule exocytosis, confirmation, TALL-104 cells, flow cytometry, Cherry Pick01. inhibition, % at 10 µM. shares compounds with Granule exo inh. hit rate 11% among 1,500. LAMP-1 externalization; stimulated with PMA plus thapsigargin; in the data active = inhibition above about 60%;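 note: 0% = stimulated vehicle wells and 100% = unstimulated wells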
# Starred values were filed as active, the others as inactive; . = no result shown. The list is not random: actives were taken first. Their share in the collection is about 2%.
SMILES,DAGLB inh,Granule exo inh,ABCB6 inh 2,MT1-MMP act inh,FGF22 binding,VLA-4 inh,Exocytosis CP01
Fc1ccc(CNCCC(Cc2ccccc2)c2ccco2)cc1 (stereo not given),-4.3,78.5*,99.0,1.5,0.1,13.7,-10.9
Cc1cc(NCCCOC(C)C)n2c(nc3ccccc32)c1C#N,-0.9,61.8*,105.0,-4.4,-0.1,-1.0,-13.6
C[C@H]1CCCCO[C@H](CN(C)C(=O)Nc2ccc3c(c2)OCO3)[C@@H](C)CN([C@@H](C)CO)C(=O)c2cc(NC(=O)Nc3cccc4ccccc34)ccc2O1,.,.,.,.,-0.5,.,.
C[C@@H]1CN([C@@H](C)CO)C(=O)Cc2cc(NC(=O)C3CC3)ccc2O[C@H]1CN(C)C(=O)Nc1ccc(F)cc1,.,.,.,.,0.0,.,.
COc1ccc(CCNCc2cc(C)n(-c3ccc(OC)cc3)c2C)cc1,-1.7,61.1*,99.0,0.7,-0.6,-1.5,1.4
CCN(CC)CCSc1nnc2c3ccccc3n(CCc3ccccc3)c2n1,-6.4,60.1*,87.0,0.0,0.2,6.0,-13.6
CCOC(=O)Cn1c(=O)oc2cc(S(=O)(=O)N(C)c3cccc(C)c3)ccc21,-0.2,61.8*,102.0,-0.6,0.2,-14.0,1.8
CCC(=O)N1CC2(C1)CN(CC1CCOCC1)[C@H](CO)c1c2c2ccc(OC)cc2n1C,.,.,.,.,-0.4,.,.
COc1ccc(N2CCN(c3ncnc4scc(-c5ccccc5)c34)CC2)cc1,-3.2,-8.7,96.0,-1.5,-0.1,-3.4,.
COC(=O)N1[C@H](C)C=C[C@]1(Cc1ccccc1)C(=O)OC,3.5,57.2*,99.0,3.6,-0.2,-1.9,-13.2
O=C(N/N=C/c1ccccc1)c1cc(-c2ccc3c(c2)OCO3)n[nH]1,0.8,-5.3,103.0,5.9,0.2,3.7,.
CCc1csc(N2[C@@H](C#N)[C@@H](c3ccc(C4=CCCC4)cc3)[C@@H]2CO)n1,.,.,.,.,-0.1,.,.
O=C(O)c1nn(CCOc2cccc(Br)c2)c(=O)c2ccccc12,0.9,72.6*,100.0,1.7,-0.2,3.7,-1.9
CCN(CC)CCN(C(=O)Cn1nnc(-c2ccc(C)o2)n1)C(C(=O)NC1CCCC1)c1ccc(F)cc1 (stereo not given),0.9,7.9,97.0,-1.7,0.1,.,.
COCCNc1nc(NCc2cccc(OC)c2)c2sc(-c3ccccc3)cc2n1,.,76.0*,96.0,1.0,0.2,.,99.5*
CN1CCc2cccc3c2[C@H]1Cc1ccc(O)c(O)c1-3,1.9,83.6*,101.0,-6.3,-0.5,33.0,6.2
CCOc1ccc(-c2nc(N)nc(C)c2-c2ccc(Cl)cc2)c(O)c1,-1.6,3.8,97.0,-2.1,0.3,-4.7,.
Cc1ccc(C)c(NS(=O)(=O)c2cc(C(N)=O)ccc2C)c1,1.0,-0.1,93.0,4.9,.,10.1,.
N#C[C@H]1[C@H](c2ccc(-c3cncnc3)cc2)[C@@H](CO)N1C(=O)CN1CCOCC1,.,.,.,.,-0.2,.,.
CCN(CC)S(=O)(=O)c1ccc(S(=O)(=O)N2CCC(N3CCCCC3)CC2)cc1,-0.7,62.1*,100.0,1.7,0.1,6.5,-4.5
O=C1CC(Cc2ccc(Cl)cc2)C(=O)N1c1ccncc1 (stereo not given),-0.4,-3.5,93.0,0.8,.,16.9,.
COc1ccc(C(=O)Nc2sc3c(c2C(=O)NCc2ccco2)CCCC3)cc1OC,0.5,55.8*,89.0,4.5,.,-16.2,4.8
CCOc1ccc(CN2CCN(c3ncnc4scc(-c5ccccc5)c34)CC2)cc1,-0.7,87.0*,95.0,1.2,-0.3,22.2,-11.0
Cc1nn(C)cc1S(=O)(=O)Nc1ccccc1Br,3.5,-14.0,102.0,1.5,0.2,19.1,.
COc1ccc(CCNC(=O)C2CC3Cn4c(nc5cc(Cl)c(Cl)cc54)C3N2C)cc1 (stereo not given),2.4,83.3*,104.0,4.7,-0.1,-3.6,-12.9
SMILES,DAGLB inh,Granule exo inh,ABCB6 inh 2,MT1-MMP act inh,FGF22 binding,VLA-4 inh,Exocytosis CP01
C/C=C/c1cnc2c(c1)C(=O)N([C@@H](C)CO)C[C@@H](C)[C@@H](CN(C)C(=O)c1cccc(F)c1)O2,.,.,.,.,-0.1,.,.
COc1ccc(C2c3c(-c4ccccc4O)n[nH]c3C(=O)N2CCc2ccc(OC)c(OC)c2)cc1 (stereo not given),2.3,0.9,99.0,4.5,.,-4.8,.
C[C@@H](NC(=O)C[C@H]1C=C[C@H](NC(=O)Cc2ccccn2)[C@H](CO)O1)c1ccccc1,.,.,.,.,-0.2,.,.
CC(=O)c1ccccc1NC(=O)COC(=O)/C=C/c1cccs1,-11.5,6.0,101.0,1.2,-0.1,3.2,.
[N-]=[N+]=NCc1ccccc1C[C@]1(C(=O)NCCN2CCOCC2)COC(c2ccc(OCCCO)cc2)=N1,.,.,.,.,-0.3,.,.
COC(=O)c1c(NC(=O)C2CC2)sc(C(=O)Nc2ccccc2)c1C,-2.2,74.7*,99.0,-3.8,0.1,-0.9,-13.7
Cn1cc(CN2CCC(C(O)c3cccs3)CC2)c(-c2ccccc2F)n1 (stereo not given),-0.7,-1.2,103.0,7.4,0.2,.,.
Cc1ccc(NC(=O)CSc2nc(=O)n(Cc3ccncc3)c3c2CCC3)c(C)c1,2.3,58.6*,101.0,-3.3,-0.2,2.7,-3.5
C[C@@H]1CCCCO[C@@H](CN(C)S(=O)(=O)c2cn(C)cn2)[C@H](C)CN([C@H](C)CO)C(=O)c2cc(NS(=O)(=O)c3cccs3)ccc2O1,.,.,.,.,-0.1,.,.
O=C(OCc1ccccc1)N(CCCCN(CCCNCc1ccccc1)C(=O)OCc1ccccc1)CCCNCc1ccccc1,3.5,85.1*,99.0,-33.3,0.0,.,98.9*
CC(NCc1cc(Br)ccc1OCC(N)=O)C12CC3CC(CC(C3)C1)C2 (stereo not given),0.0,58.6*,102.0,6.9,0.1,-5.2,-3.7
CC(C)NC(=O)N(C)C[C@@H]1Oc2cc(C#CC(C)(C)O)ccc2S(=O)(=O)N([C@H](C)CO)C[C@@H]1C,.,.,.,.,0.1,.,.
C[C@H](c1ccccc1)N1C[C@H](COCc2ccccc2)Oc2cc(N3CC[C@@H](N(C)C)C3)ccc2S1(=O)=O,.,61.9*,95.0,0.1,0.0,.,22.5
